Assay results taken from ChEMBL document CHEMBL1212864, “Synthesis of novel 3,5-diaryl pyrazole derivatives using combinatorial chemistry as inhibitors of tyrosinase as well as potent anticancer, anti-inflammatory agents” (Bioorg Med Chem, 2010).

Columns and labels:
THP-1 [1] = assay: Antiinflammatory activity against human THP1 cells assessed as inhibition of LPS-induced TNFalpha release at 10 uM after 24 hrs; type: functional; settings: THP-1, 24 h
How it was run: (§1)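 Human THP-1 cells were grown in RPMI 1640 with 10% FBS, penicillin and streptomycin, then differentiated with PMA. Test agents in 0.5% DMSO were preincubated with cells for 30 min at 37 °C before E. coli 0127:B8 LPS was added. Cytokine release was measured by the manufacturer's (BD Biosciences) method and expressed as percent inhibition versus control; IC50 values came from nonlinear regression.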

NCI-H460 [2] = assay: Anticancer activity against human H460 cells at 10 uM after 24 hrs; type: functional
HCT-116 [3] = assay: Anticancer activity against human HCT116 cells at 10 uM after 24 hrs; type: functional
HL-60 [4] = assay: Anticancer activity against human HL60 cells at 10 uM after 24 hrs; type: functional
Tyrosinase [5] = target: T1, Tyrosinase (Agaricus bisporus, UniProt O42713); assay: Inhibition of mashroom tyrosinase assessed as oxidation of L-DOPA
T1 sequence (O42713 whole entry): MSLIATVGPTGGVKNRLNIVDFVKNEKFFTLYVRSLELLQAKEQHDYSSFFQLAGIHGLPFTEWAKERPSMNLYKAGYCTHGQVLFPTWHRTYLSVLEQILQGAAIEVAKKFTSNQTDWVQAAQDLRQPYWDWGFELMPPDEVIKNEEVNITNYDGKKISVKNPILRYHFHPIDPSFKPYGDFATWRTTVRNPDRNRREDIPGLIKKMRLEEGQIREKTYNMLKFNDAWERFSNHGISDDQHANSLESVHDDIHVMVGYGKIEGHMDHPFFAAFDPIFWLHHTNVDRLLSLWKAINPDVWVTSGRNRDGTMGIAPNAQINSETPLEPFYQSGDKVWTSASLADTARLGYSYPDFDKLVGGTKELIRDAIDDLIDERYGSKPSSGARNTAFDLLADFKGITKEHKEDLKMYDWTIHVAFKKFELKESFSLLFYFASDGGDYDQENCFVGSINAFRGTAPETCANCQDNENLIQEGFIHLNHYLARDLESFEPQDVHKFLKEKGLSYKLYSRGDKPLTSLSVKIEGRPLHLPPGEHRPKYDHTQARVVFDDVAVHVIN
How it was run: (§2)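 Mushroom tyrosinase diphenolase activity (L-DOPA substrate) or monophenolase activity (L-tyrosine substrate) in 0.25 M phosphate buffer, pH 6.8, at 30 °C. Samples were first dissolved in DMSO. Dopachrome formation was followed spectrophotometrically at 475 nm.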

PC-3 [6] = assay: Anticancer activity against human PC3 cells at 10 uM after 24 hrs; type: functional
MCF7 [7] = assay: Anticancer activity against human MCF7 cells at 10 uM after 24 hrs; type: functional
THP-1 [8] = assay: Antiinflammatory activity against human THP1 cells assessed as inhibition of LPS-induced IL6 release at 10 uM after 24 hrs; type: functional; settings: THP-1, 24 h; how it was run: as §1
Tyrosinase [9] = target: T1, Tyrosinase; assay: Inhibition of mashroom tyrosinase; how it was run: as §2
MCF7 [10] = assay: Anticancer activity against human MCF7 cells at 0.5 uM after 24 hrs; type: functional
HL-60 [11] = assay: Anticancer activity against human HL60 cells at 0.5 uM after 24 hrs; type: functional
HCT-116 [12] = assay: Anticancer activity against human HCT116 cells at 0.5 uM after 24 hrs; type: functional
NCI-H460 [13] = assay: Anticancer activity against human H460 cells at 0.5 uM after 24 hrs; type: functional
PC-3 [14] = assay: Anticancer activity against human PC3 cells at 0.5 uM after 24 hrs; type: functional
THP-1 [15] = assay: Antiinflammatory activity against human THP1 cells assessed as inhibition of LPS-induced IL6 release at 1 uM after 24 hrs; type: functional; parameters: scale not given: the % may be the effect or the level left; how it was run: as §1
[16] = Cytotoxicity against […] at 1 uM; type: cell-based
How it was run: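 Cytotoxicity was measured with the CCK-8 kit in PMA-differentiated THP-1 cells at the same time as the LPS-induced cytokine release assay. Test agents were given in 0.5% DMSO with a 30 min preincubation at 37 °C before LPS.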

THP-1 [17] = assay: Antiinflammatory activity against human THP1 cells assessed as inhibition of LPS-induced TNFalpha release at 1 uM after 24 hrs; type: functional; parameters: scale not given: the % may be the effect or the level left; how it was run: as §1

Row | IC50 (Tyrosinase [5]) [µM] | Ki (Tyrosinase [5]) [µM] | IC50 (Tyrosinase [9]) [µM] | Ki (Tyrosinase [9]) [µM] | SMILES | inhibition at 10 µM (THP-1 [1]) [%] | Activity (NCI-H460 [2]) [%] | Activity (HCT-116 [3]) [%] | Activity (HL-60 [4]) [%] | Activity (PC-3 [6]) [%] | Activity (MCF7 [7]) [%] | inhibition at 10 µM (THP-1 [8]) [%] | Activity (MCF7 [10]) [%] | Activity (HL-60 [11]) [%] | Activity (HCT-116 [12]) [%] | Activity (NCI-H460 [13]) [%] | Activity (PC-3 [14]) [%] | Activity (THP-1 [15]) [%] | Activity [16] [%] | Activity (THP-1 [17]) [%]
1 | 29.4 | 11.8 | 22.8 | 10.6 | COc1cc(OC)c(C2CCN(C)C2CO)c(O)c1-c1cc(-c2ccccc2Cl)[nH]n1 (centres undefined) | 24 | 69 | 73 | 67 | 69 | 63 | 47 |  |  |  |  |  |  |  | 
2 |  |  |  |  | COc1cc(OC)c(C2CCN(C)C2CO)c(O)c1-c1cc(-c2ccccc2Br)[nH]n1 (centres undefined) | 19 | 53 | 61 | 62 | 51 | 55 | 39 |  |  |  |  |  |  |  | 
3 |  |  |  |  | COc1cc(OC)c(C2CCN(C)C2CO)c(O)c1-c1cc(-c2ccc(Cl)cc2Cl)[nH]n1 (centres undefined) | 18 | 61 | 59 | 59 | 63 | 58 | 41 |  |  |  |  |  |  |  | 
4 | 21.5 | 14.6 | 17.8 | 9.85 | COc1cc(OC)c(C2CCN(C)C2CO)c(O)c1-c1cc(-c2ccc([N+](=O)[O-])cc2Cl)[nH]n1 (centres undefined) | 21 | 65 | 67 | 63 | 65 | 61 | 42 |  |  |  |  |  |  |  | 
5 |  |  |  |  | COc1cc(OC)c(C2CCN(C)C2CO)c(O)c1-c1cc(-c2ccccc2F)[nH]n1 (centres undefined) | 0 | 23 | 19 | 19 | 21 | 15 | 11 |  |  |  |  |  |  |  | 
6 |  |  |  |  | COc1cc(OC)c(C2CCN(C)C2CO)c(O)c1-c1cc(-c2ccccc2C)[nH]n1 (centres undefined) | 0 | 18 | 16 | 14 | 17 | 11 | 13 |  |  |  |  |  |  |  | 
7 |  |  |  |  | COc1ccccc1-c1cc(-c2c(OC)cc(OC)c(C3CCN(C)C3CO)c2O)n[nH]1 (centres undefined) | 0 | 15 | 21 | 17 | 29 | 13 | 10 |  |  |  |  |  |  |  | 
8 | 2.84 | 0.96 | 1.75 | 0.84 | COc1ccc(-c2cc(-c3c(OC)cc(OC)c(C4CCN(C)C4CO)c3O)n[nH]2)c(OC)c1 (centres undefined) | 0 | 19 | 17 | 24 | 16 | 21 | 11 |  |  |  |  |  |  |  | 
9 |  |  |  |  | COc1cc(OC)c(C2CCN(C)C2CO)c(O)c1-c1cc(-c2cccc(Cl)c2)[nH]n1 (centres undefined) | 11 | 55 | 63 | 61 | 67 | 59 | 35 |  |  |  |  |  |  |  | 
10 |  |  |  |  | COc1cc(OC)c(C2CCN(C)C2CO)c(O)c1-c1cc(-c2cccc(Br)c2)[nH]n1 (centres undefined) | 13 | 61 | 59 | 52 | 58 | 65 | 43 |  |  |  |  |  |  |  | 
11 |  |  |  |  | COc1cc(OC)c(C2CCN(C)C2CO)c(O)c1-c1cc(-c2ccc(C)cc2)[nH]n1 (centres undefined) | 0 | 13 | 19 | 21 | 11 | 17 | 10 |  |  |  |  |  |  |  | 
12 | 19.6 | 12.6 | 15.5 | 11.2 | COc1cc(OC)c(C2CCN(C)C2CO)c(O)c1-c1cc(-c2ccc(F)cc2)[nH]n1 (centres undefined) | 11 | 16 | 21 | 26 | 15 | 19 | 28 |  |  |  |  |  |  |  | 
13 |  |  |  |  | COc1ccc(-c2cc(-c3c(OC)cc(OC)c(C4CCN(C)C4CO)c3O)n[nH]2)cc1 (centres undefined) | 0 | 13 | 16 | 19 | 22 | 15 | 12 |  |  |  |  |  |  |  | 
14 |  |  |  |  | COc1cc(OC)c(C2CCN(C)C2CO)c(O)c1-c1cc(-c2ccc(Cl)cc2)[nH]n1 (centres undefined) | 16 | 58 | 55 | 63 | 65 | 61 | 35 |  |  |  |  |  |  |  | 
15 |  |  |  |  | COc1cc(OC)c(C2CCN(C)C2CO)c(O)c1-c1cc(-c2ccc(Br)cc2)[nH]n1 (centres undefined) | 17 | 61 | 49 | 57 | 59 | 63 | 31 |  |  |  |  |  |  |  | 
16 |  |  |  |  | CN1CC[C@H](c2c(O)cc(O)c3c(=O)cc(-c4ccccc4Cl)oc23)[C@H](O)C1 [ALVOCIDIB] |  |  |  |  |  |  |  | 74 | 72 | 87 | 78 | 77 |  |  | 
17 |  |  |  |  | C[C@@H]1C[C@H]2[C@@H]3CCC4=CC(=O)C=C[C@]4(C)[C@@]3(F)[C@@H](O)C[C@]2(C)[C@@]1(O)C(=O)CO [DEXAMETHASONE] |  |  |  |  |  |  |  |  |  |  |  |  | 85 | 0 | 71
